Measured values published in ChEMBL document CHEMBL4376874, “Discovery of Potent and Selective Epidermal Growth Factor Receptor (EGFR) Bifunctional Small-Molecule Degraders” (J Med Chem, 2020).
Active and inactive are the calls of the source. The rule behind the calls is not given here.

How the values were obtained:
[1] = system: Protein cereblon/Epidermal growth factor receptor (Homo sapiens), P00533+Q96SW2 [UNDEFINED MUTATION]; assay: Reversible protac activity at CRBN/EGFR exon 19 deletion mutant in human HCC827 cells assessed as recovery of AKT phosphorylation at 100 nM preincubated for 12 hrs followed by compound washout and measured after 48 hrs by Western blot analysis
Chain of Protein cereblon/Epidermal growth factor receptor (Homo sapiens), P00533+Q96SW2 [UNDEFINED MUTATION] (P00533 whole entry, looked up, stated change not applied): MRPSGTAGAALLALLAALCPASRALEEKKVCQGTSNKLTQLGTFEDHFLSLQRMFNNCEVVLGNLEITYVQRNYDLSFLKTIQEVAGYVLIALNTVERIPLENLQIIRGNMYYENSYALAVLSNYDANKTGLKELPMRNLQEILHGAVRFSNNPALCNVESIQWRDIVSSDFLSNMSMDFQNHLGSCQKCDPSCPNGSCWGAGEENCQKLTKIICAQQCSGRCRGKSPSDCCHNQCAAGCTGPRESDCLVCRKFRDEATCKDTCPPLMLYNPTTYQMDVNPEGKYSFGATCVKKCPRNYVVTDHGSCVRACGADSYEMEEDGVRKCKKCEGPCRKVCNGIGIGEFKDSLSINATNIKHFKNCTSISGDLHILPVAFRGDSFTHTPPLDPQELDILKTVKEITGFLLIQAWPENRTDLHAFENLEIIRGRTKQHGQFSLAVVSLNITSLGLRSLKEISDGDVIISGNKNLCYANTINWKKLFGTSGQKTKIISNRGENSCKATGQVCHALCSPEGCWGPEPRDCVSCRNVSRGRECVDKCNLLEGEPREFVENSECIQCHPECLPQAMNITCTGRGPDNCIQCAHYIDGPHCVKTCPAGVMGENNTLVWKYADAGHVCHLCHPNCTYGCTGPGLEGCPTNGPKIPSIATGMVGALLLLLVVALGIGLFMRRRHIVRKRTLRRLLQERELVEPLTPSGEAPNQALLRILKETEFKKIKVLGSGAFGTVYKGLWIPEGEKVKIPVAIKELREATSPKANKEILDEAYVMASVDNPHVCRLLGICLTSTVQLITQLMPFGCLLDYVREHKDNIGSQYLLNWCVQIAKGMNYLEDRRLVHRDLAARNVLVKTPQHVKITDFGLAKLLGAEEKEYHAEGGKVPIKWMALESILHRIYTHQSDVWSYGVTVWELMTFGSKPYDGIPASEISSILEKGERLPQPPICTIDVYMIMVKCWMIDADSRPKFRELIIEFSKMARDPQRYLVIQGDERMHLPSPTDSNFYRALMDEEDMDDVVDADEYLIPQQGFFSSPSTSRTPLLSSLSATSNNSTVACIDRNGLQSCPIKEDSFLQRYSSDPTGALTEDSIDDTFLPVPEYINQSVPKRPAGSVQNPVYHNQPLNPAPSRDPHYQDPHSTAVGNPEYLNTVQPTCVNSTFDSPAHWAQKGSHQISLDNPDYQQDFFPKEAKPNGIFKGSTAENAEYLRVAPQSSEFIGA
Chain of Protein cereblon/Epidermal growth factor receptor (Homo sapiens), P00533+Q96SW2 [UNDEFINED MUTATION] (Q96SW2 whole entry, looked up, stated change not applied): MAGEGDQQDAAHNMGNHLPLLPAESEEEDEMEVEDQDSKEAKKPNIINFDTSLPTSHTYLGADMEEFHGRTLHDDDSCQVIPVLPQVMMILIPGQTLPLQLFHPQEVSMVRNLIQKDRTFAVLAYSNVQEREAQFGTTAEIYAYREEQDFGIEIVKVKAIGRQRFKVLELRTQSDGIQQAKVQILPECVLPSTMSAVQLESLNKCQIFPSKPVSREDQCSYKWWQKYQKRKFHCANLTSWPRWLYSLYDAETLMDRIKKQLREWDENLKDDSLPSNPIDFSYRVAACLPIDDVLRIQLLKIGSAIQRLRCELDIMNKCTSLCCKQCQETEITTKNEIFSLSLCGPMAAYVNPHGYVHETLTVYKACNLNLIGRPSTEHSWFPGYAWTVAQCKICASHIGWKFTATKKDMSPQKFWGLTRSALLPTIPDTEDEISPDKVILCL

[2] = system: Protein cereblon/Epidermal growth factor receptor (Homo sapiens), P00533+Q96SW2 [UNDEFINED MUTATION]; assay: Protac activity at CRBN/EGFR exon 19 deletion mutant in human HCC827 cells assessed as reduction in AKT phosphorylation up to 10 uM treated 8 hrs post serum starvation measured after 16 hrs by Western blot analysis; assay type: cell-based
In short: (§1)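 Cultured to 80% confluence in RPMI/1640 with 20% FBS at 37 °C and 5% CO2, then switched to serum-free medium for 8 h. Degraders were added over a concentration range up to 10 μM for 16 h, with gefitinib at 1 μM as reference. Lysates in Laemmli buffer were immunoblotted for EGFR, p-EGFR and p-AKT. DC50 came from band quantification by nonlinear regression (variable slope).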

[3] = system: Protein cereblon/Epidermal growth factor receptor (Homo sapiens), P00533+Q96SW2 [L858R]; assay: Protac activity at CRBN/EGFR L858R mutant in human H3255 cells assessed as induction of EGFR degradation at 100 nM measured after 8 hrs in presence of CRBN E3 ligase binder thalidomide by Western blot analysis; assay type: cell-based
[4] = system: Protein cereblon/Epidermal growth factor receptor (Homo sapiens), P00533+Q96SW2 [L858R]; assay: Protac activity at CRBN/EGFR L858R mutant in human H3255 cells assessed as induction of EGFR degradation at >=50 nM treated 8 hrs post serum starvation measured after 16 hrs by Western blot analysis relative to control; assay type: cell-based
In short: as §1

[5] = target: Epidermal growth factor receptor (Homo sapiens, UniProt P00533); assay: Induction of wild-type EGFR degradation in human H1299 cells at up to 10 uM treated 8 hrs post serum starvation measured after 16 hrs by Western blot analysis; assay type: cell-based
Chain of Epidermal growth factor receptor (P00533 whole entry): as the sequence (P00533 whole entry, looked up, stated change not applied) above

[6] = system: Protein cereblon/Epidermal growth factor receptor (Homo sapiens), P00533+Q96SW2 [L858R]; assay: Protac activity at CRBN/EGFR L858R mutant in human H3255 cells assessed as induction of EGFR degradation at 100 nM measured after 8 hrs in presence of EGFR inhibitor gefitinib by Western blot analysis; assay type: cell-based
[7] = system: Protein cereblon/Epidermal growth factor receptor (Homo sapiens), P00533+Q96SW2 [L858R]; assay: Protac activity at CRBN/EGFR L858R mutant in human H3255 cells assessed as induction of EGFR degradation at 100 nM measured after 8 hrs in presence of negative control MS154N by Western blot analysis; assay type: cell-based
[8] = system: Protein cereblon/Epidermal growth factor receptor (Homo sapiens), P00533+Q96SW2 [UNDEFINED MUTATION]; assay: Protac activity at CRBN/EGFR exon 19 deletion mutant in human HCC827 cells assessed as induction of EGFR degradation at up to 1 uM treated 8 hrs post serum starvation measured after 16 hrs by Western blot analysis; assay type: cell-based
NCI-H3255 [9] = assay: Antiproliferative activity against human H3255 cells measured after 3 days by CCK8 assay; assay type: functional, cell-based
In short: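 H3255 cells seeded 4000/well the night before, then exposed to serial dilutions for 3 days. Growth read by Cell Counting Kit-8; three independent experiments. IC50 from nonlinear regression (log inhibitor vs response, variable slope).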

NCI-H3255 [10] = assay: Effect on AKT level in human H3255 cells up to 10 uM treated 8 hrs post serum starvation measured after 16 hrs by Western blot analysis; assay type: ADME, cell-based; conditions: nci-h3255, 16 h
[11] = system: Protein cereblon/Epidermal growth factor receptor (Homo sapiens), P00533+Q96SW2 [UNDEFINED MUTATION]; assay: Reversible protac activity at CRBN/EGFR exon 19 deletion mutant in human HCC827 cells assessed as recovery of EGFR degradation at 100 nM preincubated for 12 hrs followed by compound washout and measured after 24 hrs by Western blot analysis; assay type: cell-based
In short: (§2)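 Cells were serum-starved 8 h, then given degrader for 12 h. They were washed three times with PBS and harvested at the indicated time points after washout. EGFR, p-EGFR and p-AKT were read by Western blot.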

[12] = system: Protein cereblon/Epidermal growth factor receptor (Homo sapiens), P00533+Q96SW2 [L858R]; assay: Protac activity at CRBN/EGFR L858R mutant in human H3255 cells assessed as induction of EGFR degradation at 100 nM measured after 8 hrs in presence of neddylation inhibitor MLN4924 by Western blot analysis; assay type: cell-based
[13] = system: Protein cereblon/Epidermal growth factor receptor (Homo sapiens), P00533+Q96SW2 [L858R]; assay: Protac activity at CRBN/EGFR L858R mutant in human H3255 cells assessed as induction of EGFR degradation at 0.1 to 1 uM incubated for 8 hrs in absence of FBS by Western blot analysis; assay type: cell-based
[14] = system: Protein cereblon/Epidermal growth factor receptor (Homo sapiens), P00533+Q96SW2 [UNDEFINED MUTATION]; assay: Reversible protac activity at CRBN/EGFR exon 19 deletion mutant in human HCC827 cells assessed as recovery of EGFR phosphorylation at 100 nM preincubated for 12 hrs followed by compound washout and measured after 24 hrs by Western blot analysis; assay type: cell-based
In short: as §2

[15] = system: Protein cereblon/Epidermal growth factor receptor (Homo sapiens), P00533+Q96SW2 [L858R]; assay: Protac activity at CRBN/EGFR L858R mutant in human H3255 cells assessed as induction of EGFR degradation treated 8 hrs post serum starvation measured after 16 hrs by Western blot analysis; assay type: cell-based
[16] = system: Protein cereblon/Epidermal growth factor receptor (Homo sapiens), P00533+Q96SW2 [UNDEFINED MUTATION]; assay: Protac activity at CRBN/EGFR exon 19 deletion mutant in human HCC827 cells assessed as induction of EGFR degradation at 100 nM measured after 16 hrs by LC-MS analysis relative to control; assay type: cell-based
[17] = system: Protein cereblon/Epidermal growth factor receptor (Homo sapiens), P00533+Q96SW2 [UNDEFINED MUTATION]; assay: Protac activity at CRBN/EGFR exon 19 deletion mutant in human HCC827 cells assessed as induction of EGFR degradation at 100 nM treated 8 hrs post serum starvation measured after 12 hrs by Western blot analysis relative to control; assay type: cell-based
In short: (§3)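 After 8 h serum starvation, cells got 100 nM degrader and were collected at serial time points for Western blot of EGFR and downstream signaling.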

HCC827 [18] = assay: Up regulation of HMGCS1 expression in human HCC827 cells at 100 nM measured after 16 hrs by LC-MS analysis; assay type: functional, cell-based
In short: (§4)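 HCC-827 cells serum-starved 8 h, then treated at 100 nM for 16 h. Collected for label-free quantitative LC–MS proteomics; LFQ intensity compared between treated and control groups; three independent experiments.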

[19] = Toxicity in Swiss albino mouse assessed as clinical changes at 50 mg/kg, ip; assay type: organism-based; conditions: in vivo
[20] = system: Protein cereblon/Epidermal growth factor receptor (Homo sapiens), P00533+Q96SW2 [L858R]; assay: Reversible protac activity at CRBN/EGFR L858R mutant in human H3255 cells assessed as recovery of EGFR degradation at 100 nM preincubated for 12 hrs followed by compound washout and measured up to 48 hrs by Western blot analysis; assay type: cell-based
In short: as §2

HCC827 [21] = assay: Down regulation of NELFE expression in human HCC827 cells at 100 nM measured after 16 hrs by LC-MS analysis; assay type: functional, cell-based
In short: as §4

[22] = system: Protein cereblon/Epidermal growth factor receptor (Homo sapiens), P00533+Q96SW2 [L858R]; assay: Protac activity at CRBN/EGFR L858R mutant in human H3255 cells assessed as induction of EGFR degradation at 10 uM treated 8 hrs post serum starvation measured after 16 hrs by Western blot analysis; assay type: cell-based
In short: as §1

[23] = system: Protein cereblon/Epidermal growth factor receptor (Homo sapiens), P00533+Q96SW2 [UNDEFINED MUTATION]; assay: Protac activity at CRBN/EGFR exon 19 deletion mutant in human HCC827 cells assessed as induction of EGFR degradation at >=50 nM treated 8 hrs post serum starvation measured after 16 hrs by Western blot analysis relative to control; assay type: cell-based
In short: as §1

[24] = system: Protein cereblon/Epidermal growth factor receptor (Homo sapiens), P00533+Q96SW2 [UNDEFINED MUTATION]; assay: Protac activity at CRBN/EGFR exon 19 deletion mutant in human HCC827 cells assessed as time required to induce 50% EGFR degradation at 100 nM treated 8 hrs post serum starvation by Western blot analysis; assay type: cell-based
In short: as §3

[25] = system: Protein cereblon/Epidermal growth factor receptor (Homo sapiens), P00533+Q96SW2 [L858R]; assay: Reversible protac activity at CRBN/EGFR L858R mutant in human H3255 cells assessed as recovery of EGFR phosphorylation at 100 nM preincubated for 12 hrs followed by compound washout and measured up to 48 hrs by Western blot analysis; assay type: cell-based
In short: as §2

With COc1cc2ncnc(Nc3ccc(F)c(Cl)c3)c2cc1OCCCN1CCN(CCC(=O)NCCCCCCCCOc2cccc3c2C(=O)N(C2CCC(=O)NC2=O)C3=O)CC1 (stereo not given) as the compound, how does the Activity [1] read?
Its Activity is “Active”.

And the Activity [2]?
The Activity was “Active”.

And the Activity [3]?
Its Activity is “inactive”.

What about the %max [4] of the same compound?
The %max was over 95%.

What about the Activity [5] of the same compound?
The Activity was “Not Active”.

What about the Activity [6] of the same compound?
Its Activity is “inactive”.

And the Activity [7]?
The Activity was “inactive”.

And the Activity [8]?
Its Activity is “Active”.

And the Activity (NCI-H3255 [9])?
The Activity was “Active”.

And the Activity (NCI-H3255 [10])?
The Activity was “Non-Toxic”.

And the Activity [11]?
The Activity was “Active”.

What about the Activity [12] of the same compound?
Its Activity is “inactive”.

And the Activity [13]?
Its Activity is “Active”.

What about the Activity [14] of the same compound?
The Activity was “Active”.

What about the Activity [15] of the same compound?
The Activity was “Dose-dependent effect”.

And the Activity [16]?
Its Activity is over 75%.

And the Activity [17]?
The Activity was 100%.

What about the Activity (HCC827 [18]) of the same compound?
The Activity was “Active”.

What about the Activity [19] of the same compound?
Its Activity is “Non-Toxic”.

What about the Activity [20] of the same compound?
The Activity was “Active”.

And the Activity (HCC827 [21])?
The Activity was “Active”.

What about the Activity [22] of the same compound?
The Activity was “Active”.

And the %max [23]?
The %max was over 95%.

And the T1/2 [24]?
Its T1/2 is 3.5 h.

And the Activity [25]?
Its Activity is “Active”.
